MITF TRPM1 HTS = MITF TRPM1 promoter activation in melanoma cells; SK-MEL-5 TRPM1-promoter luciferase, 24 h; % of positive control, neutral wells = 0; activation, % at 12.5 µM; 300,000 compounds, 0.75% hits; AID 588334;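 active = mean activation of at least 80% with every replicate also reaching 80%; inconclusive = mean reaches 80% but some replicate falls short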;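 note: 0% = neutral control wells and 100% = parthenolide positive control wells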
Vif inh = HIV Vif inhibition. HEK293T cells, Vif self-association by quenched fluorescence, imaging, 24 h. inhibition, % at 7.49 µM. 340,000 compounds, 0.35% hits. AID 602346; in the data active = inhibition above about 50%, passing the limit was not always enough; inconclusive = no clear call, values can overlap the other calls; inactive = below about 31%
Wnt bcat act = Wnt/beta-catenin pathway activation. Wnt/beta-catenin reporter cell assay, activator, plate reader. activation, % at 9.35 µM. 300,000 compounds, 1.2% hits. AID 743398; in the data active = activation above about 30%, passing the limit was not always enough; inconclusive = no clear call, values can overlap the other calls;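 note: 0% = neutral control wells and 100% = positive control wells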
esBAF inh = inhibitors of esBAF chromatin remodeling in mouse ES cells; 350,000 compounds, 2% hits; reporter increase, % at 12.5 µM; Bmi1-luciferase knock-in reporter, 24 h; 100% = twice the neutral-well signal; in the data active = activation above about 40%; inconclusive = no clear call, values can overlap the other calls;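 note: 0% = median of the plate's neutral control wells and 100% = double that signal; a rise in the Bmi1 reporter signal indicates esBAF inhibition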
Xi reactivation = reactivates the inactive X chromosome in mouse fibroblasts; 360,000 compounds, 0.055% hits; activation, % at 7.58 µM; XiGFP mouse fibroblasts, % GFP-positive cells imaging, 3 d; cells co-treated with 5-aza-dC sensitizer; scaled so ellipticine positive control = 100%; AID 743238;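 active = mean normalized replicate activation at least 10% and every replicate at or above 10%; inconclusive = only one of the two criteria met; inactive = mean below 10% and not all replicates reach 10%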;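 note: 0% = median of on-plate neutral control wells and 100% = ellipticine 6 µM median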
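System: XiGFP fibroblasts, SV40-immortalized. Medium: DMEM plus 5-aza-dC sensitizer. Doses: single point. Timing: 3 d treatment, 15 min room-temperature fixation. Control set: ellipticine 6 µM.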
The depositor's hits bear a star; i = inactive; u = inconclusive; x = no result shown; ! = a repeat was not active. Shown are actives, neighbours in structure and some others; about 2.6% of the full set was active somewhere.

SMILES	MITF TRPM1 HTS	Vif inh	Wnt bcat act	esBAF inh	Xi reactivation
C=CCn1c(C)cc(C(=O)CSc2nc3ccccc3o2)c1C	46.4	-38.9	47.2*	x	x
Cc1nn(C)cc1/C=N/NC(=S)Nc1ccccc1	x	-1.9	40.3*	68.7*	x
Clc1ccc(-c2noc(CN3CCCC3)n2)cc1	x	3.6	0.1	44.3*	x
CC(=O)N1CCN(c2nc3ccc(Br)cc3s2)CC1	78.8	10.5	23.2	54.2*	0.3
O=C1Nc2ccccc2/C1=C/c1cnc(-c2ccccc2)[nH]1	x	1.9	41.3*	u	8.8
Cc1cccc(S(=O)(=O)N2[C@@H]3CNC[C@H]2C3c2ccc(-c3cncnc3)cc2)c1 (some centres undefined)	x	x	x	x	0.1
COc1ccc(N/C=C\C(=O)c2ccc3ccccc3c2)cc1	x	3.8	9.9	42.6*	-0.1
C[C@@H]1CN([C@H](C)CO)C(=O)c2cc(Br)cnc2O[C@@H]1CN(C)C(=O)C1CCC1	x	x	x	x	-0.7
Cc1ccc(NC(=O)CCC(=O)NNC(=O)NC2CCCCC2)c(C)c1	-8.3	78.6*	-0.3	-7.0	0.0
C=CCN(CC=C)CCOc1ccc(C)cc1[N+](=O)[O-]	10.1	-8.7	25.8	53.4*	0.0
COc1ccc(-c2csc(-n3cccn3)n2)cc1	u	-13.2	32.9*	67.9*	0.2
O=C(NC1CCCCCC1)c1ccc(OCC2CCCO2)cc1 (centres undefined)	71.0	-0.3	18.5	x	0.0
Cc1cc(N/C=C/C(=O)c2ccc(Br)cc2)no1	104.7*	-7.1	33.1*	81.4*	x
C[C@H]1CN([C@@H](C)CO)S(=O)(=O)c2ccc(/C=C/c3ccccc3)cc2O[C@@H]1CN(C)C(=O)Nc1ccc(F)cc1	x	x	x	0.6	-1.0
CSc1ccc(N2C(=O)NC3(CCCCC3)C2=O)cc1	35.0	x	18.4	61.5*	x
C[C@H](CO)N1C[C@H](C)[C@H](CN(C)C(=O)Nc2ccc(C(F)(F)F)cc2)OCCCC[C@H](C)Oc2ccc(N(C)C)cc2C1=O	x	x	x	-2.9	0.0
COc1ccccc1C(=O)Nc1nnc(C)s1	31.8	0.1	x	x	x
CCCC(=O)Nc1ccc2c(c1)OC[C@H](C)N(C(=O)c1ccccn1)C[C@@H](C)[C@@H](OC)CN(C)C2=O	x	x	x	-3.2	2.7
COc1ccccc1-c1nc(-c2ccncc2)no1	x	-4.6	61.1*	4.9	x
COc1ccc(-c2cc(-c3ccccc3)n[nH]2)c(O)c1	58.4	-4.8	13.7	83.4*	0.0
O=C1N[C@@H](Cc2ccccc2)COCc2cn(nn2)CC[C@@H]1Cc1cccc(Cl)c1	x	x	x	x	0.3
CO[C@@H]1CN(C)C(=O)c2ccc(NC(=O)C3CCC3)cc2OC[C@@H](C)N(C(=O)CN(C)C)C[C@H]1C	x	x	x	x	-0.2
CCC(=O)N1[C@@H]2c3ccc(-c4ccccc4F)c(=O)n3C[C@H]1[C@H](CO)[C@H]2C(=O)NC1CCCC1	x	x	x	5.6	0.0
O=c1[nH]c2ccccc2cc1-c1nnn(-c2ccc(F)cc2)n1	76.0	-2.3	u	78.9*	0.0
O=C(NCc1cc(C(F)(F)F)ccc1F)C1CCC(=O)N(C2CCCCCC2)C1 (centres undefined)	6.6	-3.9	0.8	5.0	-0.1
SMILES	MITF TRPM1 HTS	Vif inh	Wnt bcat act	esBAF inh	Xi reactivation
O=c1cc(-c2ccc(Cl)cc2)[nH][nH]1	x	57.4*	x	-14.9	x
CC1C=NC(S(=O)(=O)N2CC[C@@H]3[C@H](CO)N(C)c4ccc(C#Cc5ccccc5)cc4[C@@H]32)=N1 (some centres undefined)	x	x	x	x	0.0
CCOC(=O)Nc1oc2ccccc2c(=O)c1CN1CCOCC1	-6.8	53.7*	x	2.0	x
COc1ccc(C(=O)O/N=C(\N)c2ccc(Br)cc2)cc1	57.2	-3.6	34.5*	58.7*	0.0
c1ccc(C(Cc2nc(-c3cccnc3)no2)c2ccccc2)cc1	-2.4	-4.8	x	x	x
Cc1ccnc(N/N=C/c2ccccc2)n1	29.5	26.4	22.2	-0.8	-0.1
O=C(C[C@@H]1CC[C@@H](NC(=O)Nc2ccccc2)[C@@H](CO)O1)NCc1cccc(F)c1	x	x	x	-0.8	0.1
CCc1c(C)nc2ccc(Br)cc2c1Cl	x	5.4	x	53.3*	x
O=C(NCc1ccc(Cl)cc1)c1ccc(Cl)cc1[N+](=O)[O-]	8.7	0.4	0.3	-8.3	x
NCCCC[C@H](N[C@@H](CCc1ccccc1)C(=O)O)C(=O)N1CCC[C@H]1C(=O)O	6.5	78.6*!	-3.1	-4.4	-0.1
OC(c1ccc(F)c(F)c1)c1nc(-c2cccc(F)c2)cs1 (centres undefined)	x	-0.7	-2.5	-5.3	0.1
O=c1sc(N2CCN(c3ccccc3F)CC2)nc2ccsc12	x	0.6	53.6*	68.9*	0.0
Cc1occc1-c1nnc(SC(C)C(=O)Nc2ccccc2F)o1 (centres undefined)	57.5	2.0	41.8*	x	0.0
O=C(Nc1cnc2ccccc2c1)c1ccncc1	20.1	19.0	19.5	-1.5	-0.1
Clc1ccc(C=NNc2ccccn2)c(Cl)c1	0.0	-3.4	21.0	43.5*	0.3
COc1ccc(/C=C(\NC(=O)c2ccc(OC)cc2)C(=O)Nc2cccc(C(=O)O)c2)cc1	3.0	-1.5	8.8	46.1*	0.0
C[C@@H]1CN([C@H](C)CO)C(=O)c2cc(NC(=O)Nc3cccc4ccccc34)ccc2O[C@H]1CN(C)C(=O)Nc1ccc(F)cc1	x	x	x	3.3	-0.1
Cc1cc(C)c(-c2csc(NC(=O)C3=COCCO3)n2)c(C)c1	-8.3	4.1	0.3	28.9	0.1
CN(c1ccccc1)c1ccc(/C=N/N2CCOCC2)cc1	143.6*	-13.8	x	31.0	x
COc1cc(-c2cnc3c(NC=O)cc(-c4cccc(NC(C)=O)c4)cn23)cc(OC)c1OC	x	72.7*	9.7	-19.6	0.1
CC(C)(C)n1ncc2c(=O)n(CC(=O)c3ccc(Cl)cc3)cnc21	73.6	-3.6	x	74.5*	x
O=C(Nc1cc(-c2ccccc2)[nH]n1)c1ccc(Cl)cc1	x	-1.9	40.1*	59.0*	0.3
O=C(CNC(=O)c1ccco1)Nc1ccc(Br)cc1	43.9	-5.2	17.9	42.4*	0.1
COc1ccc(CC(=O)N/N=C/C=C/c2ccc3c(c2)OCO3)cc1OC	x	1.7	8.9	x	0.0
O=C(NC1CCCC1)c1noc2c1CCCCC2	x	16.0	43.5*	x	x
SMILES	MITF TRPM1 HTS	Vif inh	Wnt bcat act	esBAF inh	Xi reactivation
O=C(Nc1ccc(Cl)cc1)Nc1ccc(Cl)c(Cl)c1	x	x	1.2	x	0.7
Cc1ccc(C2=NN(S(C)(=O)=O)C(c3ccc4c(c3)OCO4)C2)cc1 (centres undefined)	38.1	x	50.3*	x	0.0
CCCN(CCC)c1ncnc2c1cnn2-c1ccc(OC)cc1	128.3*	-8.3	x	37.2	x
O=c1nc2sc3ccccc3n2c(=O)n1-c1ccc(Cl)cc1	114.4*	1.6	13.3	45.6*	0.0
COc1ccc(NC(=O)N(C)C[C@@H]2Oc3ccc(NC(=O)CCN4CCOCC4)cc3CC(=O)N([C@@H](C)CO)C[C@@H]2C)cc1	x	x	x	-2.0	0.2
Cc1ccccc1NC(=O)C[C@H]1CC[C@H]2[C@@H](COc3ccc(NC(=O)c4ccc(Cl)cc4)cc3C(=O)N2C)O1	x	x	x	x	0.0

Assay outcomes: PubChem, Broad Institute
